Results taken from ChEMBL document CHEMBL1124415, “Acrylamide derivatives as antiallergic agents. 2. Synthesis and structure-activity relationships of N-[4-[4-(diphenylmethyl)-1-piperazinyl]butyl]-3-(3-pyridyl)acryl amides” (J Med Chem, 1989).

Species on record: Homo sapiens
Assay: Inhibitory activity against histamine release in human basophil
Type: functional
Conditions: not given
In short: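 Basophils from nonallergic human volunteers, washed in Tris-A buffer pH 7.4 (first wash with 4 mM EDTA), resuspended at 5-10 × 10^6 leukocytes/mL in Tris-ACM pH 7.6; preincubated with compound 15 min at 37 °C, then 45 min with anti-human IgE.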
With `CN1CCC(=C2c3ccccc3CC(=O)c3sccc32)CC1` [KETOTIFEN] the IC50 was > 100000 nM. `Cc1ccc(/C=C/C(=O)NCCCCN2CCN(C(c3ccccc3)c3ccccc3)CC2)cn1` [TAGORIZINE] gave an IC50 of 34000 nM.

Each compound was assayed on Rattus norvegicus (assay: Antiallergic activity by passive cutaneous anaphylaxis assay upon peroral administration of 20 mg/kg in rat). Conditions: route oral.
Type: functional
`Cc1ccc(/C=C/C=C/C(=O)NCCCN2CCN(C(c3ccccc3)c3ccccc3)CC2)cn1` was tested, and the inhibition in vivo at 20 mg/kg was 35.8%. In the case of `CN1CCC(=C2c3ccccc3CC(=O)c3sccc32)CC1` [KETOTIFEN], the ED50 is reported as 16.3 mg/kg.

Species on record: Cavia porcellus
Assay: Anti-histaminic activity was measured in guinea pig trachea
Type: functional
Conditions: not given
In short: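 Zig-zag guinea pig tracheal strips; histamine dose-response curves obtained before and 60 min after adding test compound.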
In the case of `CN1CCC(=C2c3ccccc3CC(=O)c3sccc32)CC1` [KETOTIFEN], the IC50 is reported as 1.6 nM. `Cc1ccc(/C=C/C(=O)NCCCCN2CCN(C(c3ccccc3)c3ccccc3)CC2)cn1` [TAGORIZINE] was tested, and the IC50 was 120 nM.

Species on record: Rattus norvegicus
Assay: ED50 value was measured in rat passive cutaneous anaphylaxis (PCA) by linear regression analysis
Type: functional
Conditions: not given
With `Cc1ccc(/C=C/C(=O)NCCCCN2CCN(C(c3ccccc3)c3ccccc3)CC2)cn1` [TAGORIZINE] the ED50 was 3.3 mg/kg.

The compounds below were run on Rattus norvegicus (assay: Antiallergic activity determined by passive cutaneous anaphylaxis assay upon peroral administration of 20 mg/kg in rat). Conditions: route oral.
Type: functional
`O=C(/C=C/c1ccc(Cl)nc1)NCCCCN1CCN(C(c2ccccc2)c2ccccc2)CC1` gave an inhibition in vivo at 20 mg/kg of 49.3%. `O=C(/C=C/c1cccnc1)NCCCCN1CCN(C(c2ccccc2)c2ccc(F)cc2)CC1` (stereo not drawn) was tested, and the inhibition in vivo at 20 mg/kg was 53.8%. `COc1ccc(/C=C/C(=O)NCCCCN2CCN(C(c3ccccc3)c3ccccc3)CC2)cn1` gave an inhibition in vivo at 20 mg/kg of 41%. `Cc1ccc(/C=C/C(=O)NCCCCN2CCC(=C(c3ccccc3)c3ccccc3)CC2)cn1` gave an inhibition in vivo at 20 mg/kg of 99.5%. `C/C(=C\c1cccnc1)C(=O)NCCCCN1CCN(C(c2ccccc2)c2ccccc2)CC1` gave an inhibition in vivo at 20 mg/kg of 78.9%. `CCCOc1ccc(/C=C/C(=O)NCCCCN2CCN(C(c3ccccc3)c3ccccc3)CC2)cn1` showed an inhibition in vivo at 20 mg/kg of 7.5%. In the case of `O=C(/C=C/c1cncc(Cl)c1)NCCCCN1CCN(C(c2ccccc2)c2ccccc2)CC1`, the inhibition in vivo at 20 mg/kg is reported as 66.4%. `O=C(/C=C/C=C/c1cccnc1)NCCCN1CCN(C(c2ccccc2)c2ccccc2)CC1` was tested, and the inhibition in vivo at 20 mg/kg was 40.4%. For `O=C(/C=C/c1ccc(-c2ccccc2)nc1)NCCCCN1CCN(C(c2ccccc2)c2ccccc2)CC1`, the inhibition in vivo at 20 mg/kg was 3.2%. Work on `Cc1ccc(C(c2ccc(C)cc2)N2CCN(CCCCNC(=O)/C=C/c3cccnc3)CC2)cc1` yielded an inhibition in vivo at 20 mg/kg of 20.2%. `O=C(/C=C/c1cccnc1)NCCCCN1CCC(OC(c2ccccc2)c2ccccc2)CC1` showed an inhibition in vivo at 20 mg/kg of 42.2%. `O=C(NCCCCN1CCN(C(c2ccccc2)c2ccccc2)CC1)/C(=C/c1cccnc1)c1ccccc1` showed an inhibition in vivo at 20 mg/kg of 58%. In the case of `O=C(/C=C/c1ccc(Oc2ccccc2)nc1)NCCCCN1CCN(C(c2ccccc2)c2ccccc2)CC1`, the inhibition in vivo at 20 mg/kg is reported as 45.6%. Work on `Cc1ccc(C(c2ccccc2)N2CCN(CCCCNC(=O)/C=C/c3cccnc3)CC2)cc1` (stereo not drawn) yielded an inhibition in vivo at 20 mg/kg of 82.9%. Compound `CCSc1ccc(/C=C/C(=O)NCCCCN2CCN(C(c3ccccc3)c3ccccc3)CC2)cn1` has an inhibition in vivo at 20 mg/kg of 18.6%. `CCOc1ccc(/C=C/C(=O)NCCCCN2CCN(C(c3ccccc3)c3ccccc3)CC2)cn1` showed an inhibition in vivo at 20 mg/kg of 33.9%. With `O=C(/C=C/C=C/c1cccnc1)NCCCCN1CCN(C(c2ccccc2)c2ccccc2)CC1` the inhibition in vivo at 20 mg/kg was 66.4%. For `Cc1ccc(CCC(=O)NCCCCN2CCN(C(c3ccccc3)c3ccccc3)CC2)cn1`, the inhibition in vivo at 20 mg/kg was 24.9%. With `O=C(CCc1cccnc1)NCCCCN1CCN(C(c2ccccc2)c2ccccc2)CC1` the inhibition in vivo at 20 mg/kg was 28.1%. With `O=C(/C=C/c1cccnc1Cl)NCCCCN1CCN(C(c2ccccc2)c2ccccc2)CC1` the inhibition in vivo at 20 mg/kg was < 39.3%. `COc1ccc(C(c2ccccc2)N2CCN(CCCCNC(=O)/C=C/c3cccnc3)CC2)cc1` (stereo not drawn) was tested, and the inhibition in vivo at 20 mg/kg was 40.9%. `O=C(/C=C/c1cccnc1)NCCCCN1CCC(=C(c2ccccc2)c2ccccc2)CC1` was tested, and the inhibition in vivo at 20 mg/kg was 85.9%. `O=C(/C=C/c1cncc(O)c1)NCCCCN1CCN(C(c2ccccc2)c2ccccc2)CC1` was tested, and the inhibition in vivo at 20 mg/kg was 28.8%. Work on `O=C(/C=C/c1cncc(F)c1)NCCCCN1CCN(C(c2ccccc2)c2ccccc2)CC1` yielded an inhibition in vivo at 20 mg/kg of 65%. `CCCCc1ccc(/C=C/C(=O)NCCCCN2CCN(C(c3ccccc3)c3ccccc3)CC2)cn1` was tested, and the inhibition in vivo at 20 mg/kg was 22.2%. `Cc1ccc(C(c2ccccc2)N2CCN(CCCCNC(=O)/C=C/c3ccc(C)nc3)CC2)cc1` (stereo not drawn) was tested, and the inhibition in vivo at 20 mg/kg was 73.9%. In the case of `O=C(/C=C/c1cncc(Br)c1)NCCCCN1CCN(C(c2ccccc2)c2ccccc2)CC1`, the inhibition in vivo at 20 mg/kg is reported as 47.5%. For `Cc1ncc(/C=C/C=C/C(=O)NCCCN2CCN(C(c3ccccc3)c3ccccc3)CC2)c(CO)c1O`, the inhibition in vivo at 20 mg/kg was 9.8%. Work on `Cc1ccc(/C=C/C=C/C(=O)NCCCCN2CCN(C(c3ccccc3)c3ccccc3)CC2)cn1` yielded an inhibition in vivo at 20 mg/kg of 68.8%. For `CNc1ncccc1/C=C/C(=O)NCCCCN1CCN(C(c2ccccc2)c2ccccc2)CC1`, the inhibition in vivo at 20 mg/kg was 45.2%. Compound `Cc1ncccc1/C=C/C(=O)NCCCCN1CCN(C(c2ccccc2)c2ccccc2)CC1` has an inhibition in vivo at 20 mg/kg of 68.8%. With `Cc1cc(/C=C/C(=O)NCCCCN2CCN(C(c3ccccc3)c3ccccc3)CC2)cnc1C` the inhibition in vivo at 20 mg/kg was 40.5%. `Cc1ccc(/C=C/C(=O)NCCCCN2CCN(C(c3ccccc3)c3ccccc3)CC2)c(C)n1` was tested, and the inhibition in vivo at 20 mg/kg was 66.8%. For `COc1cncc(/C=C/C(=O)NCCCCN2CCN(C(c3ccccc3)c3ccccc3)CC2)c1`, the inhibition in vivo at 20 mg/kg was 7.6%. For `O=C(/C=C/c1cccnc1)NCCCCN1CCC(C(O)(c2ccccc2)c2ccccc2)CC1`, the inhibition in vivo at 20 mg/kg was 35.1%. For `CC(C)c1ccc(/C=C/C(=O)NCCCCN2CCN(C(c3ccccc3)c3ccccc3)CC2)cn1`, the inhibition in vivo at 20 mg/kg was 38.9%. Work on `Cc1cccc(C(c2ccccc2)N2CCN(CCCCNC(=O)/C=C/c3cccnc3)CC2)c1` (stereo not drawn) yielded an inhibition in vivo at 20 mg/kg of 19%. `CC/C(=C\c1cccnc1)C(=O)NCCCCN1CCN(C(c2ccccc2)c2ccccc2)CC1` showed an inhibition in vivo at 20 mg/kg of 67.8%. `O=C(/C=C/c1cccnc1)NCCCCN1CCN(C(c2ccccc2)c2ccccc2)CC1` was tested, and the inhibition in vivo at 20 mg/kg was 62.3%. In the case of `Cc1ncc(/C=C/C(=O)NCCCCN2CCN(C(c3ccccc3)c3ccccc3)CC2)c(CO)c1O`, the inhibition in vivo at 20 mg/kg is reported as 53.7%. `Cc1ccc(C(c2ccccc2)N2CCN(CCCCNC(=O)/C=C/c3cccnc3)CC2)cc1C` (stereo not drawn) gave an inhibition in vivo at 20 mg/kg of 5.4%. Compound `C/C(=C\C(=O)NCCCCN1CCN(C(c2ccccc2)c2ccccc2)CC1)c1cccnc1` has an inhibition in vivo at 20 mg/kg of 52.2%. Work on `Cc1ncc(/C=C/C(=O)NCCCCN2CCN(C(c3ccccc3)c3ccccc3)CC2)c2c1OC(C)(C)OC2` yielded an inhibition in vivo at 20 mg/kg of 17%. In the case of `O=C(/C=C/c1cccnc1)NCCCCN1CCN(C(c2ccccc2)c2ccc(Cl)cc2)CC1` (stereo not drawn), the inhibition in vivo at 20 mg/kg is reported as 19.9%. With `Cc1ncc(/C=C/C=C/C(=O)NCCCCN2CCN(C(c3ccccc3)c3ccccc3)CC2)c(CO)c1O` the inhibition in vivo at 20 mg/kg was 16.4%. `CCCc1ccc(/C=C/C(=O)NCCCCN2CCN(C(c3ccccc3)c3ccccc3)CC2)cn1` showed an inhibition in vivo at 20 mg/kg of 44.4%. Work on `C/C(=C\c1ccc(C)nc1)C(=O)NCCCCN1CCN(C(c2ccccc2)c2ccccc2)CC1` yielded an inhibition in vivo at 20 mg/kg of 58.2%. `CCC/C(=C\c1cccnc1)C(=O)NCCCCN1CCN(C(c2ccccc2)c2ccccc2)CC1` showed an inhibition in vivo at 20 mg/kg of 44.2%. With `CCCCCOc1ccc(/C=C/C(=O)NCCCCN2CCN(C(c3ccccc3)c3ccccc3)CC2)cn1` the inhibition in vivo at 20 mg/kg was 14.9%. With `O=C(/C=C/c1cccnc1)NCCCCN1CCN(C(c2ccc(Cl)cc2)c2ccc(Cl)cc2)CC1` the inhibition in vivo at 20 mg/kg was 5.4%. Work on `Cc1ccc(/C=C/C(=O)NCCCCN2CCN(C(c3ccccc3)c3ccccc3)CC2)cn1` [TAGORIZINE] yielded an inhibition in vivo at 20 mg/kg of 81.9%.
